In ChEMBL document CHEMBL4411265, “Bioactive Pentacyclic Triterpenes from the Root Bark Extract of Myrianthus arboreus, a Species Used Traditionally to Treat Type-2 Diabetes” (J Nat Prod, 2018):

Experiments:
[1] = target: T1, Glycogen synthase kinase-3 (Homo sapiens) (UniProt P49840+P49841); test: Activation of GSK3 in human HepG2 cells assessed as increase in ratio of phosphorylated GSK3 to total GSK3 level at MNTD after 18 hrs by Western blot analysis relative to control; type: cell-based
Procedure, shortened: (§1)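 Confluent H4IIE rat hepatoma cells (DMEM, 10% FBS) or HepG2 human hepatoma cells (DMEM/F12, 10% FBS) exposed 18 h to samples at maximal nontoxic concentration, 0.1% DMSO vehicle; RIPA lysates, 40 μg protein by SDS-PAGE, nitrocellulose blotting, 5% milk block. Antibodies against p-Akt Thr308/Akt, p-AMPKα Thr172/AMPK, p-GSK-3 Ser9/GSK-3, HRP secondary, ECL detection. Phospho/total ratio relative to DMSO; three independent passages.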

[2] = target: T2, Glucose-6-phosphatase catalytic subunit 1 (Rattus norvegicus) (UniProt P43428); test: Inhibition of glucose-6-phosphatase in rat […] cells at MNTD using glucose-6-phosphate as substrate preincubated overnight followed by substrate addition and measured after 40 mins relative to control; type: cell-based
T2 sequence (whole entry): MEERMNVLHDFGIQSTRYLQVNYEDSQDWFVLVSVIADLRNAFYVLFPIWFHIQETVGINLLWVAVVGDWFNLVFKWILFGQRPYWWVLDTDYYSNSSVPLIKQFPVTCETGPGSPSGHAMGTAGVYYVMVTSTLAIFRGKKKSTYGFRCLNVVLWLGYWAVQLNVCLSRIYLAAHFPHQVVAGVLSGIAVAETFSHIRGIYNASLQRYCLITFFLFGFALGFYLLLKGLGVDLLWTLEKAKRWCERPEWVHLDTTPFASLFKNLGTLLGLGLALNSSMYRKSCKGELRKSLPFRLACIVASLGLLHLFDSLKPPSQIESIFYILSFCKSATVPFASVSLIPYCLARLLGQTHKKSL
Procedure, shortened: (§2)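 H4IIE rat hepatoma cells at 90% confluence treated overnight at maximal nontoxic concentration, 0.1% DMSO vehicle. Lysis in phosphate buffer with 0.05% Triton; lysate incubated with glucose-6-phosphate buffer 40 min at 37 °C. Released glucose read by glucose kit against standard curve, normalized to BCA protein; percent change from vehicle. Means of three experiments in triplicate.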

[3] = target: T3, Glycogen [starch] synthase, liver (Homo sapiens) (UniProt P54840); test: Activation of insulin-stimulated glycogen synthase in human HepG2 cells at MNTD using [U-14C]UDP glucose as substrate preincubated for 18 hrs followed by insulin stimulation and measured after 15 mins by beta-counting method relative to control; type: cell-based
T3 sequence (whole entry): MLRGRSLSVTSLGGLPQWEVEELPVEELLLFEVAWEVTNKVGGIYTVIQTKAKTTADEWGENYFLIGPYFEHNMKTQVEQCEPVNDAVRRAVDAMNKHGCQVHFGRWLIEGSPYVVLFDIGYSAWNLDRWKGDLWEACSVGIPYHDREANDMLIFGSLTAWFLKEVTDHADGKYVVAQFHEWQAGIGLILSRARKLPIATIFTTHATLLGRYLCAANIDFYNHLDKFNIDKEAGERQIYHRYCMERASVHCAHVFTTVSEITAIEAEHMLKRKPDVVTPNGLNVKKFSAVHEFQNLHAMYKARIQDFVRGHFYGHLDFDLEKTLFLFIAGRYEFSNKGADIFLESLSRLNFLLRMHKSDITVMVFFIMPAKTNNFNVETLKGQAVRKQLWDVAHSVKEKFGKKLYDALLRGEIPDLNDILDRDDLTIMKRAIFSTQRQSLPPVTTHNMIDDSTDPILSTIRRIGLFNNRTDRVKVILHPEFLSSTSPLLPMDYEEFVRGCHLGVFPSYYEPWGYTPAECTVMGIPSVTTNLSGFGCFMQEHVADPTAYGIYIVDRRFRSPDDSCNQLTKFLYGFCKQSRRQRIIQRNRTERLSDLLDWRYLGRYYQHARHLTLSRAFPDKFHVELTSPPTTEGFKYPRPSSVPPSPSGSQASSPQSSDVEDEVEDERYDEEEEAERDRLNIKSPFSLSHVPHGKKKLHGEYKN

[4] = target: RAC-alpha serine/threonine-protein kinase (Rattus norvegicus) (UniProt P47196); test: Activation of Akt in rat […] cells assessed as increase in ratio of phosphorylated Akt to total AKt level at MNTD after 18 hrs by Western blot analysis relative to control; type: cell-based; procedure, shortened: as §1
RAC-alpha serine/threonine-protein kinase (Rattus norvegicus), sequence (P47196 whole entry): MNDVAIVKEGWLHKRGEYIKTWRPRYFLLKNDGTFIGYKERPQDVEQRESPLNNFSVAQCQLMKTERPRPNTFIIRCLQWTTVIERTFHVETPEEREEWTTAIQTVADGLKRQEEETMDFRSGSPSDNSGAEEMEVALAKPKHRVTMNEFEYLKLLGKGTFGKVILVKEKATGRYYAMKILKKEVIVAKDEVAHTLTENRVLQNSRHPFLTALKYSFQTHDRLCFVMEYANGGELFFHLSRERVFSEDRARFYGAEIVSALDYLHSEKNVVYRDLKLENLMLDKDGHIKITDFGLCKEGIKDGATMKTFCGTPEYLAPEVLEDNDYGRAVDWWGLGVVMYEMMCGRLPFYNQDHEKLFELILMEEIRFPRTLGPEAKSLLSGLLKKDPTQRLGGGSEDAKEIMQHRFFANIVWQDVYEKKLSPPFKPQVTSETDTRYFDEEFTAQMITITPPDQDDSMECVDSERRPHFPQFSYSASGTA

Rattus norvegicus = organism: Rattus norvegicus; test: Activation of AMPK in rat […] cells assessed as increase AMPK phosphorylation at MNTD after 18 hrs by Western blot analysis relative to control; type: cell-based; procedure, shortened: as §1
[5] = Solubility of the compound in DMSO; type: physicochemical
[6] = target: T1, Glycogen synthase kinase-3 (Homo sapiens); test: Activation of GSK3 phosphorylation in human HepG2 cells at MNTD after 18 hrs by Western blot analysis relative to control; type: cell-based; procedure, shortened: as §1
[7] = target: T4, Glycogen [starch] synthase, liver (Homo sapiens, UniProt P54840); test: Activation of insulin-stimulated glycogen synthase in human HepG2 cells using [U-14C]UDP glucose as substrate preincubated for 18 hrs followed by insulin stimulation and measured after 15 mins by beta-counting method; type: cell-based
T4 sequence (P54840 whole entry): T3 sequence (whole entry)

[8] = target: T5, Glucose-6-phosphatase catalytic subunit 1 (Rattus norvegicus, UniProt P43428); test: Inhibition of glucose-6-phosphatase in rat H42E cells using glucose-6-phosphate as substrate preincubated overnight followed by substrate addition and measured after 40 mins; type: cell-based; procedure, shortened: as §2
T5 sequence (P43428 whole entry): T2 sequence (whole entry)

T1 sequence (P49840 whole entry, looked up): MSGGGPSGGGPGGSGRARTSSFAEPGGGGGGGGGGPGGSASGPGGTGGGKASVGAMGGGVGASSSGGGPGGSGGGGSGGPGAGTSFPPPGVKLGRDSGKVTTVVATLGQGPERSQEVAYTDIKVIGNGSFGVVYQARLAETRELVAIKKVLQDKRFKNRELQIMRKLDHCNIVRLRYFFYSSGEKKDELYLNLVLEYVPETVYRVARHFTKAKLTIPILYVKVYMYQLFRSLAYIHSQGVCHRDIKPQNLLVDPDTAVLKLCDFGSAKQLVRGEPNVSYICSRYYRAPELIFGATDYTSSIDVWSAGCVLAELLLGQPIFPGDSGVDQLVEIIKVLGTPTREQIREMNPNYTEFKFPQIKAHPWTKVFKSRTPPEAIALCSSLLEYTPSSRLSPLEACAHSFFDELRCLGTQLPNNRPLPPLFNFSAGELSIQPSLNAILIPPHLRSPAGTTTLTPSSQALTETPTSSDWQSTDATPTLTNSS
T1 sequence (P49841 whole entry, looked up): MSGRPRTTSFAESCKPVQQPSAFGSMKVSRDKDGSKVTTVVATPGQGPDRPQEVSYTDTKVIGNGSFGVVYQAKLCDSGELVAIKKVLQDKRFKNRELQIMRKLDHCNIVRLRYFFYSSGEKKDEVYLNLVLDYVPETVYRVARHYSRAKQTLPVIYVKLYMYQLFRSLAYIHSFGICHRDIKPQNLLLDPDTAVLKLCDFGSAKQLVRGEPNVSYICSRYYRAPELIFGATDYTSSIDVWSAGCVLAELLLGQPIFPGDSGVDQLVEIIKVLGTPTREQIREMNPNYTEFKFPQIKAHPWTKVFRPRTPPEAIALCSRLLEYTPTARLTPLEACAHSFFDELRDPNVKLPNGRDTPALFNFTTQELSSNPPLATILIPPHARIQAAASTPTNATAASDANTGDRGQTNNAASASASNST

Row | fold change (FC) [1] | inhibition [2] [%] | fold change (FC) [3] | fold change (FC) [4] | fold change (FC) [6] | EC50 [7] [µM] | IC50 [8] [µM] | Compound | fold change (FC) (Rattus norvegicus) | solubility [5]
1 | 1.8 | 18 to 32 | 1.5 to 3.5 | 2.2 to 4.8 | – | – | – | COc1cc(/C=C/C(=O)O[C@H]2[C@H](O)C[C@]3(C)[C@H]4CC=C5[C@H]6[C@](C(=O)O)(CC[C@@H](C)[C@@]6(C)O)CC[C@@]5(C)[C@]4(C)CC[C@H]3C2(C)C)ccc1O | 2.2 to 3.5 | –
2 | – | – | – | – | – | – | – | CC[C@H](CC[C@@H](C)[C@H]1CC[C@H]2[C@@H]3CC=C4C[C@@H](O)CC[C@]4(C)[C@H]3CC[C@]12C)C(C)C [BETA-SITOSTEROL] | – | Insoluble
3 | – | 18 to 32 | 1.5 to 3.5 | 2.2 to 4.8 | 2 | – | – | C[C@H]1[C@H](C)CC[C@]2(C(=O)O)CC[C@]3(C)C(=CC[C@@H]4[C@@]5(C)CC[C@H](O)C(C)(C)[C@@H]5CC[C@]43C)[C@H]12 | 2.2 to 3.5 | –
4 | – | – | – | – | – | – | – | CC[C@H](/C=C/[C@@H](C)[C@H]1CC[C@H]2[C@@H]3CC=C4C[C@@H](O)CC[C@]4(C)[C@H]3CC[C@]12C)C(C)C [STIGMASTEROL] | – | Insoluble
5 | – | – | – | – | 2 | – | – | NC(=O)c1ncn([C@@H]2O[C@H](CO)[C@@H](O)[C@H]2O)c1N | – | –
6 | – | 18 to 32 | 1.5 to 3.5 | 2.2 to 4.8 | 2 | 4.1 | 4.8 | COc1cc(/C=C/C(=O)O[C@H]2[C@H](OC(C)=O)C[C@]3(C)[C@H]4CC=C5[C@H]6[C@](C(=O)O)(CC[C@@H](C)[C@@]6(C)O)CC[C@@]5(C)[C@]4(C)CC[C@H]3C2(C)C)ccc1O | 2.2 to 3.5 | –
